Measurements as given in PubChem BioAssay AID588556 (Sanford-Burnham Center for Chemical Genomics, 2011).
Calls of active or inactive are those of the source.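 How the source made its calls: active means IC50 at or below 20 µM in the 24 hour cytotoxicity test; inactive means the rest.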

system: CHO-CHOP cells viability, ATPLite luminescence, 24 h; assay: cytotoxicity in CHO-CHOP reporter cells, SAR follow-up, cytotoxicity control for UPR apoptotic arm activator project, cell-based, 24 h exposure, ATPLite luminescence (AID 588556)
Method in brief: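 Test system: CHO-CHOP cells. Quantity: 500 cells/well. Buffer or medium: F12 medium with 10% fetal bovine serum. Dosing: dose series, DMSO ≤1% final. Timing: 16-18 h cell pre-culture, 24 h compound treatment, 37 °C. Measured by: ATP-dependent luminescence with ATPLite 1-Step reagent. Controls: tunicamycin 10 µg/mL final as positive control, DMSO alone as negative.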

SMILES | IC50
O=C(Nc1nc2cccc(F)c2s1)c1ccccn1 | 2.35 µM
Cc1cc(C)c2nc(NC(=O)c3ccccn3)sc2c1 | 5.31 µM
O=C(Nc1ccc(S(=O)(=O)N2CCC3(CCCCC3)CC2)cc1)c1ccc([N+](=O)[O-])o1 | 1.16 µM
O=C(Nc1ccc(S(=O)(=O)c2ccccc2)cc1)c1ccc([N+](=O)[O-])o1 | 40.4 µM (inactive)
O=C(Nc1nc2cc(F)cc(F)c2s1)c1ccccn1 | 1.83 µM
O=C(Nc1ccc(S(=O)(=O)C2CCOCC2)cc1)c1ccc([N+](=O)[O-])o1 | 66.3 µM (inactive)
O=C(Nc1nc2ccc(C(F)(F)F)cc2s1)c1ccccn1 | 1.22 µM
O=C(Nc1ccc(S(=O)(=O)N2CCCCC2)cc1)c1ccc([N+](=O)[O-])o1 | > 80 µM (inactive)
O=C(Nc1ccc(S(=O)(=O)N2CCOCC2)cc1)c1ccc([N+](=O)[O-])s1 | > 80 µM (inactive)
O=C(Nc1nc2c(Cl)cc(Cl)cc2s1)c1ccccn1 | 13.3 µM
CC1(C)CCN(S(=O)(=O)c2ccc(NC(=O)c3ccc([N+](=O)[O-])o3)cc2)CC1 | 12.6 µM
O=C(Nc1nc2ccc(F)c(F)c2s1)c1ccccn1 | 1.42 µM
O=C(Nc1ccc(S(=O)(=O)N2CCOCC2)cc1)c1ccc([N+](=O)[O-])o1 | 53.5 µM (inactive)
O=C(Nc1nc2c(F)cccc2s1)c1ccccn1 | 1.58 µM
O=C(Nc1nc2c(F)cc(F)cc2s1)c1ccccn1 | 1.4 µM
O=C(Nc1nc2ccc(F)cc2s1)c1ccccn1 | 1.93 µM
O=C(Nc1nc2ccc(Cl)cc2s1)c1ccccn1 | 1.23 µM
O=C(Nc1ccc(S(=O)(=O)N2CCCC2)cc1)c1ccc([N+](=O)[O-])o1 | 25 µM (inactive)
O=C(Nc1nc2c(F)c(F)ccc2s1)c1ccccn1 | 1.68 µM
O=C(Nc1nc2cc(F)c(F)cc2s1)c1ccccn1 | 2.66 µM
O=C(Nc1ccc(S(=O)(=O)C2CCCCC2)cc1)c1ccc([N+](=O)[O-])o1 | 26.7 µM (inactive)
CC1CCN(S(=O)(=O)c2ccc(NC(=O)c3ccc([N+](=O)[O-])o3)cc2)CC1 | > 80 µM (inactive)
O=C(Nc1ccc(S(=O)(=O)N2CCC(F)CC2)cc1)c1ccc([N+](=O)[O-])o1 | 32.6 µM (inactive)
O=C(Nc1nc2cc(F)ccc2s1)c1ccccn1 | 1.57 µM
O=C(Nc1ccc(S(=O)(=O)N2CCC(Cl)CC2)cc1)c1ccc([N+](=O)[O-])o1 | 66.8 µM (inactive)
CC1CN(S(=O)(=O)c2ccc(NC(=O)c3ccc([N+](=O)[O-])o3)cc2)CC(C)O1 (stereo not given) | 51.4 µM (inactive)
O=C(Nc1nc2c(F)ccc(F)c2s1)c1ccccn1 | 1.67 µM
CC(C)(C)C1CCN(S(=O)(=O)c2ccc(NC(=O)c3ccc([N+](=O)[O-])o3)cc2)CC1 | 2.42 µM
O=C(Nc1ccc(S(=O)(=O)N2CCC(O)CC2)cc1)c1ccc([N+](=O)[O-])o1 | 45.9 µM (inactive)
O=C(Nc1ccc(S(=O)(=O)N2CCNCC2)cc1)c1ccc([N+](=O)[O-])o1 | > 80 µM (inactive)
